Only some compounds are listed: those with a hit (about 3% of all), similar ones and a draw of the others.
ABHD5-PLIN5 inh: blocks binding of human ABHD5 to perilipin-5. actives 0.78% (n = 360,000). AID 602281. inhibition, % at 4 µM. Split G. princeps luciferase complementation, luminescence, 4 h;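 active means inhibition above the mean inhibition across every tested compound plus 3 SD, cut at about 22% in these data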;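 further: 0% = DMSO only wells and the 100% control is not disclosed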
Beta2AR agonist: human beta-2 adrenergic receptor agonism by FAP; actives 0.43% (n = 340,000); response, % (concentration not given with the values); Am2.2-beta2AR cells, FAP receptor internalization, flow cytometry;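 active means response above a set limit, near 3 SD of response in nonfluorescent compounds, cut at about 42% in these data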
Target sequence (P07550 whole entry, looked up): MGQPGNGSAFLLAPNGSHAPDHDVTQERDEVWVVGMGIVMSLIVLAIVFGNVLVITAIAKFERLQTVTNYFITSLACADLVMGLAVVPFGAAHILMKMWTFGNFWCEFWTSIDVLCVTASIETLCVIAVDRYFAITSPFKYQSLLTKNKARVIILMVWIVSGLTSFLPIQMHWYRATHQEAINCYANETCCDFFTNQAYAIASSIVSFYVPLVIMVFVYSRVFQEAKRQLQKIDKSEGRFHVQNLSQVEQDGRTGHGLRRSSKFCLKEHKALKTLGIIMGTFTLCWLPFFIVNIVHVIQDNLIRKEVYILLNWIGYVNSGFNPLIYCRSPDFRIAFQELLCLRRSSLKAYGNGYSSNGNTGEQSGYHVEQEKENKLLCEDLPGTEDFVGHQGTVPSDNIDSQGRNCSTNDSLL
MC4R antag cAMP: human MC4R antagonism in cAMP assay. MC4R-expressing cells, MTII-stimulated cAMP, LANCE TR-FRET. inhibition, % at 6.5 µM. actives 0.48% (n = 360,000);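 active means inhibition above its plate's cutoff, the mean of tested wells on that plate plus 3 SD, cut at about 29% in these data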;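 further: 0% = Melanotan II alone and 100% = Melanotan II plus saturating MCL0020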
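System: U2OS-MC4R stable cell line; Technique: Eu-cAMP/anti-cAMP TR-FRET, emission 671 nm; Repeats: single well per compound; Also added: Melanotan II; Dosing: one concentration, 6.5 µM nominal; Schedule: 30-min compound, 1-h challenge, 1-h detection, room temperature.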
PfG6PD inh: PfG6PD (Plasmodium falciparum) enzyme inhibition; PfGluPho enzyme, NADPH resazurin-diaphorase fluorescence; inhibition, % at 20 µM; actives 0.78% (n = 350,000);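 active means inhibition reaching at least a set limit at 20 µM in the primary screen, cut at about 59% in these data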;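 further: 0% = DMSO wells with substrate and 100% = DMSO wells lacking glucose-6-phosphate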
MC4R barr agon: human MC4R agonism via beta-arrestin; P32245; U2OS MC4R beta-arrestin complementation, luminescence; percent of melanotan II response, DMSO zero; activation, % at 8.9 µM; actives 0.98% (n = 360,000); AID 540308;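 active means activation above a per-plate cutoff, the mean activation of sample wells on that plate plus 3 SD, cut at about 8% in these data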
MC4R barr conf: human MC4R beta-arrestin agonism confirmation; shares compounds with MC4R barr agon; U2OS MC4R beta-arrestin recruitment, luminescence; scaled DMSO 0%, Melanotan II 100%; activation, % at 8.9 µM; actives 31% (n = 2,400);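 active means mean activation across replicates above the hit cutoff set in the earlier primary screen, cut at about 8% in these data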
MOR DOR agonist: counter-screen for MC4R agonists: agonists of mu-delta opioid heterodimer. shares compounds with MC4R barr agon. U2OS PathHunter beta-arrestin, beta-gal luminescence; percent of deltorphin B response, DMSO zero. activation, % at 9.2 µM. actives 5.8% (n = 2,400). AID 602194;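 active means mean activation across replicates exceeds the hit threshold derived in the earlier primary screen, cut at about 18% in these data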;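 further: 100% = deltorphin B at 0.9 µM final and 0% = DMSO alone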
* hit, by the source's call; x = no result shown.

SMILES	ABHD5-PLIN5 inh	Beta2AR agonist	MC4R antag cAMP	PfG6PD inh	MC4R barr agon	MC4R barr conf	MOR DOR agonist
Cc1ccc(/C(N)=N/OC(=O)C(C)c2ccc([N+](=O)[O-])cc2)cc1 (configuration not stated)	-6.2	8.4	20.8	10.9	3.9	x	x
Cc1ccc(C(C)C)c(OCC(=O)NNCC(=O)Nc2cccc(F)c2)c1	-15.3	13.3	-0.6	27.3	13.7*	10.2*	6.2
CCN(CC)CCNC(=O)/C(=C/c1cn(C)c2ccccc12)NC(=O)c1ccc(OC)c(OC)c1	0.9	2.2	1.6	-8.5	-2.4	x	x
Cc1ccccc1NC(=O)CCC(=O)N/N=C/c1ccc(F)cc1	-1.4	3.1	14.2	-16.8	-2.7	x	x
O=C(CC1c2ccccc2Oc2ccccc21)Nc1ccccc1F	1.6	-3.8	3.5	-1.6	10.5*	4.8	5.8
CC1(Oc2cccc(F)c2)CCN(Cc2ccc(-c3ccccc3)o2)C1 (configuration not stated)	19.8	x	-3.5	x	10.0*	1.2	4.6
Cn1c(SCC(=O)Nc2cc(Cl)cc(Cl)c2)nnc1-c1ccc2nonc2c1	-4.1	-5.4	-6.3	-7.7	35.8*	7.8	8.0
Cc1cc(=O)[nH]c(SCC(=O)N2CCCC2)n1	-1.1	8.0	5.9	-7.3	-1.0	x	x
COc1ccc(NC(=O)c2oc3ccccc3c2C)c(OC)c1	2.6	2.0	2.3	4.0	13.7*	0.5	5.4
COc1ccccc1Nc1nc(N)nc(CCl)n1	4.5	-1.6	15.1	-9.1	5.2	x	x
CCc1ccc(O)c(N=Cc2cccc(C)c2O)c1	-6.6	-50.5	0.2	26.7	-1.0	x	x
O=C(Nc1cc(Cl)ccn1)C1(c2ccccc2)CC1(Cl)Cl (configuration not stated)	-4.5	-2.2	10.0	6.5	11.2*	3.6	8.8
Cc1ccsc1/C=N/NC(=O)c1nnn(-c2nonc2N)c1CSc1ccccc1	2.8	2.5	0.9	6.0	10.6*	5.9	9.6
O=C(/C=C/c1cccnc1)c1cc(F)ccc1O	0.0	-4.7	-3.9	-8.7	0.1	x	x
COc1ccc(-c2ccc3oc(-c4ccc(OC)cc4)c(C#CCO)c3c2)cc1	-6.4	10.0	13.8	13.7	17.6*	14.9*	5.1
CCN(CC(=O)Nc1c(F)cccc1F)C(=O)CSc1nc(C)cc(C)n1	-4.2	-2.0	14.5	-5.5	-1.9	x	x
COc1cc(Cl)c(CNC[C@H]2O[C@@H](n3cnc4c(=O)[nH]c(N)nc43)[C@H](O)[C@@H]2O)c(Cl)c1O	-3.5	x	x	x	x	x	x
Cc1c(C(=O)N(C)C2CCCCC2)sc2ncnc(N3CCN(c4ccccc4)CC3)c12	-2.2	8.0	11.0	31.6	1.6	x	x
CC(C)c1ccc(NC(=O)Cc2c(C(=O)O)n(C)c3ccccc23)cc1	8.6	10.9	11.4	-24.9	-0.8	x	x
COc1ccc2cc(CNCCOCCOCCNCc3ccc4cc(OC)ccc4c3)ccc2c1	5.4	37.0	4.9	8.2	17.5*	57.9*	20.1*
CCn1c(SCC(=O)Nc2ccc(OC)c(OC)c2)nnc1-c1cnccn1	-6.4	-2.2	-0.2	16.1	0.1	x	x
CC(C)n1ncc2c(C(=O)Nc3ccccc3SCC(N)=O)cc(C3CC3)nc21	-2.9	x	-6.3	25.0	-1.1	x	x
CCOc1cc(/C=N/N=C(N)N)ccc1OCc1ccc(Cl)cc1	4.7	45.8*	-0.4	3.0	11.6*	10.9*	14.4
Cc1cc(C)nc(NC(N)=NC(C)c2ccccc2)n1 (configuration not stated)	x	x	x	4.5	x	x	x
Cc1cc(C)n(-c2nc3ccccc3nc2Nc2ccc3[nH]c(=O)[nH]c3c2)n1	-7.8	14.6	2.9	1.0	19.0*	9.6*	1.8
SMILES	ABHD5-PLIN5 inh	Beta2AR agonist	MC4R antag cAMP	PfG6PD inh	MC4R barr agon	MC4R barr conf	MOR DOR agonist
Cc1cccc(Nc2nc(N)nc(CCl)n2)c1C	-3.8	34.2	13.7	-0.1	24.9*	22.8*	36.6*
COc1ccc(-c2sc3cc(OC)c(OC)cc3c2C#CC(C)(C)O)cc1	9.4	11.4	2.5	16.7	-0.2	x	x
Cc1cc([N+](=O)[O-])nn1CC(=O)NCCCN1CCOCC1	-3.5	3.8	9.4	-2.2	2.9	x	x
c1ccc(Nc2nnc(-c3cccc4ccccc34)o2)cc1	-3.1	-4.0	6.5	-2.3	16.8*	7.5	7.8
CCc1ccc(OCCNC(=O)OCc2ccccc2)cc1	6.7	-11.0	-8.3	-0.3	10.0*	1.9	3.8
CN1CCN(C2=C(Cl)C(=O)N(C3CCCCC3)C2=O)CC1	-5.6	-12.1	-1.7	-10.1	0.2	x	x
NC(=O)c1cc(N)ccc1N1CCCC1	-25.0	12.4	3.7	50.2	-0.4	x	x
COc1ccc(-c2oc3ccc(-c4ccc(OC)nc4)cc3c2C#CC2(O)CCCCC2)cc1	-14.2	5.1	11.4	8.7	13.3*	11.4*	4.2
CCOC(=O)c1c(C)[nH]c(C)c1C(=O)CSc1nnc(-c2ccc(OC(F)F)cc2)o1	1.6	-0.3	2.2	-3.4	28.7*	6.0	9.2
COc1ccc(Br)cc1CN1CCSCC1	3.6	-3.2	11.8	-18.5	0.5	x	x
CCOc1ncccc1C(=O)Nc1cccc(Cl)c1Cl	1.0	7.7	6.1	7.4	-3.5	x	x
O=C(NC1CCN(C(=S)Nc2ccccc2)CC1)C1CCCCC1	-1.5	4.2	4.3	-3.1	-0.2	x	x
CCSc1ccc(-c2nn(-c3ccccc3)cc2/C=C(/C#N)C(=O)NCCCOC)cc1	-2.6	-10.3	-18.6	10.1	21.9*	39.8*	18.8*
CC(C)=CCC/C(C)=C/C=N/NC(=O)c1ccc([N+](=O)[O-])cc1	-6.7	-2.1	-2.4	20.9	14.7*	-1.8	8.0
COc1cc(/C=N/NC(=O)c2ccncc2)ccc1OC(=O)c1ccccc1Cl	-6.1	6.4	7.7	-3.2	3.3	x	x
O=S(=O)(N(Cc1ccccc1)[C@H](CO)Cc1ccccc1)N(Cc1ccccc1)[C@H](CO)Cc1ccccc1	-10.0	0.2	14.3	9.4	28.1*	7.2	6.0
O=C(Nc1nnc(CCc2ccccc2)s1)c1cccc(F)c1	5.3	2.3	7.8	-14.8	14.4*	1.1	4.9
